Common to all, as to conditions: stereoisomer not certain
One experiment addresses T1, UniProt E9PVX1.
T1 sequence (whole entry): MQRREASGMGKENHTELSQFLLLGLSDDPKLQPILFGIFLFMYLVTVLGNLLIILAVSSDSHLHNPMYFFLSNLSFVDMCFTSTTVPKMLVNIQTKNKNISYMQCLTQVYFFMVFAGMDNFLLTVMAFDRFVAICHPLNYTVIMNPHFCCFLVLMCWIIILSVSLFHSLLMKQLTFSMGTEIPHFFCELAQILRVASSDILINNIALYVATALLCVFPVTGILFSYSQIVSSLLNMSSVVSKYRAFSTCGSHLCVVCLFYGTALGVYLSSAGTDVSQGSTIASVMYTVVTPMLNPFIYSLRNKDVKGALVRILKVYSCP
The essentials:
(§1)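 Transient luciferase assays in mammalian cell lines were common, though methods varied by source. The values come from published papers and their supplementary material, with extra details from the original authors when needed. Responsive refers to a measured signal the original authors judged statistically different from baseline, and non-responsive (inactive) to the remainder.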

A further experiment concerns the target T2, UniProt E9PZ66.
T2 sequence (whole entry): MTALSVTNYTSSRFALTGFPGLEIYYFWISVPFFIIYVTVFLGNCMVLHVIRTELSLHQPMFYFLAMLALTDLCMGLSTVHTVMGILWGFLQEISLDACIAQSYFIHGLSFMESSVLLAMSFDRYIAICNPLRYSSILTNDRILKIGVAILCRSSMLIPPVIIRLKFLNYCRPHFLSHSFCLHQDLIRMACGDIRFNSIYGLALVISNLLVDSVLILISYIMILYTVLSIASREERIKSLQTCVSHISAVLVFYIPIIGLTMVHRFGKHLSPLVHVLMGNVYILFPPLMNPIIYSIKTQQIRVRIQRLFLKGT
The essentials:
as §1

In another experiment the target is T3, UniProt E9Q4X7.
T3 sequence (whole entry): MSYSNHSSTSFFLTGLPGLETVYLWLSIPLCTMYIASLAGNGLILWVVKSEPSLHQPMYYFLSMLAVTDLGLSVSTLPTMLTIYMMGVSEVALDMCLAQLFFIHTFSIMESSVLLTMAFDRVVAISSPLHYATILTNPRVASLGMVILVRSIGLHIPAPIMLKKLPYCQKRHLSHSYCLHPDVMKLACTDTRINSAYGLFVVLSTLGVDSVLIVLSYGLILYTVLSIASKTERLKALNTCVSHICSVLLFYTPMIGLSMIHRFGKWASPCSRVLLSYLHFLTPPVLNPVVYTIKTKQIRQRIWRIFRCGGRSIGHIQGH
The essentials:
as §1

A further experiment deals with T4, UniProt E9Q546.
T4 sequence (whole entry): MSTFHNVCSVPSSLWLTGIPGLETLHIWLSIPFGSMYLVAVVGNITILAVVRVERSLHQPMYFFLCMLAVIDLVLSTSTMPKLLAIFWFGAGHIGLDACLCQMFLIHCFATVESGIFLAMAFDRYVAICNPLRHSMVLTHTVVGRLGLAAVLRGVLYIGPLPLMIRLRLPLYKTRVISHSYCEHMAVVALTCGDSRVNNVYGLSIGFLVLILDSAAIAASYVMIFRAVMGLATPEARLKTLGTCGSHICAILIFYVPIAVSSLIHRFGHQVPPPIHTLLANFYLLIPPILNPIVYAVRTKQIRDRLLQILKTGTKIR
The essentials:
as §1

The next experiment has as its target T5, UniProt E9Q6Z7.
T5 sequence (whole entry): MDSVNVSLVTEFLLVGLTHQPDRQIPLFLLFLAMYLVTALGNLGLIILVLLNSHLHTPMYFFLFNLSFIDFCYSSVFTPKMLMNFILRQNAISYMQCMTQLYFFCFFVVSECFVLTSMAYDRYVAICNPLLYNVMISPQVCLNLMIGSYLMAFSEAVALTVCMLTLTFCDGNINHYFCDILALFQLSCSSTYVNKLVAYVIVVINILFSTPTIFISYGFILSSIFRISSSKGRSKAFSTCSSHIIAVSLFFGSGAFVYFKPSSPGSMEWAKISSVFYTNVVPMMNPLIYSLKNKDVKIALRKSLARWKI
The essentials: as §1

The target in another experiment is T6, UniProt L7MU75.
T6 sequence (whole entry): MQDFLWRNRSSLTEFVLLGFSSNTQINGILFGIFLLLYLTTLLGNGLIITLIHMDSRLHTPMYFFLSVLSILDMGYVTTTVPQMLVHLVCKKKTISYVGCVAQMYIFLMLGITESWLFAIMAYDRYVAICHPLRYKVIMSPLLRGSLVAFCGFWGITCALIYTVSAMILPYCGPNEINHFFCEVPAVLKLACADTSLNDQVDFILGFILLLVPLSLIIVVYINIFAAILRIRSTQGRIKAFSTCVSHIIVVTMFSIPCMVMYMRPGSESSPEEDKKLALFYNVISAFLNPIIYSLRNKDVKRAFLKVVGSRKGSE
The essentials:
as §1

Another experiment addresses T7, UniProt L7N210.
T7 sequence (whole entry): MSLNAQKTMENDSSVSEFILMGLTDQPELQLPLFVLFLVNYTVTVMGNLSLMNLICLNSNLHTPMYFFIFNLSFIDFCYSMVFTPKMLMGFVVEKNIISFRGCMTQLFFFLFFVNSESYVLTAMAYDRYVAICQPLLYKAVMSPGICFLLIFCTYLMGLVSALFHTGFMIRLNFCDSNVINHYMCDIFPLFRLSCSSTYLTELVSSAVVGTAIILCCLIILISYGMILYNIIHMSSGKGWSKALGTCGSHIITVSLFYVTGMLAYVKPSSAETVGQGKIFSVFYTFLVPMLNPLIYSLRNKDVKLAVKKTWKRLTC
The essentials: as §1

The next experiment deals with T8, UniProt Q3KPB0.
T8 sequence (whole entry): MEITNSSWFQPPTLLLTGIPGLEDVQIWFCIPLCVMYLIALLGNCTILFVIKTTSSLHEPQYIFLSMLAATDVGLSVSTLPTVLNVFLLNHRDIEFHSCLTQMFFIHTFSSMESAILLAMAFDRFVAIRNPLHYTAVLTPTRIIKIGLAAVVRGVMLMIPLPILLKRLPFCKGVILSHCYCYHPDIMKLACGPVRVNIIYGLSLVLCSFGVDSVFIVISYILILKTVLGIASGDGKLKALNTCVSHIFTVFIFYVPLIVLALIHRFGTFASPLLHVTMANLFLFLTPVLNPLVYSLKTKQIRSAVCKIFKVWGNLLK
The essentials:
as §1

Another experiment has as its target T9, UniProt Q3U0P3.
T9 sequence (whole entry): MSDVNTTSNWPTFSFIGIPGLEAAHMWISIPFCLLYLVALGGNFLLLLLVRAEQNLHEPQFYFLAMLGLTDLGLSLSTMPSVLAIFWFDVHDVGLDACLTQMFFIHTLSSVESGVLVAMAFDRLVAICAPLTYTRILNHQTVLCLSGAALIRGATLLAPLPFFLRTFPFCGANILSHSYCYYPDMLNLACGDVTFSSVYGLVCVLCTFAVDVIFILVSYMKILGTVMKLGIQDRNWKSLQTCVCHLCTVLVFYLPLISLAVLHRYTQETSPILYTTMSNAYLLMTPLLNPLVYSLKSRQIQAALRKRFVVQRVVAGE
The essentials:
as §1

Another experiment addresses T10, UniProt Q7TQU8.
T10 sequence (whole entry): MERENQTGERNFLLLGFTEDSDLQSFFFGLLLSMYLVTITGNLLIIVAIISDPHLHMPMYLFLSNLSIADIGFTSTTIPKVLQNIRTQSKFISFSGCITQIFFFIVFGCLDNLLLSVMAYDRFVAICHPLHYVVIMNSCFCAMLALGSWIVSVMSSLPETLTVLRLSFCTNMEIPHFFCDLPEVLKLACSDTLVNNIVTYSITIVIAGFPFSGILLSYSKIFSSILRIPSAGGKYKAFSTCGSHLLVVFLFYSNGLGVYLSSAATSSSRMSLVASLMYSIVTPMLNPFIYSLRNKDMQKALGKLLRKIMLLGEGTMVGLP
The essentials:
as §1

The target in the next experiment is T11, UniProt Q7TR79.
T11 sequence (whole entry): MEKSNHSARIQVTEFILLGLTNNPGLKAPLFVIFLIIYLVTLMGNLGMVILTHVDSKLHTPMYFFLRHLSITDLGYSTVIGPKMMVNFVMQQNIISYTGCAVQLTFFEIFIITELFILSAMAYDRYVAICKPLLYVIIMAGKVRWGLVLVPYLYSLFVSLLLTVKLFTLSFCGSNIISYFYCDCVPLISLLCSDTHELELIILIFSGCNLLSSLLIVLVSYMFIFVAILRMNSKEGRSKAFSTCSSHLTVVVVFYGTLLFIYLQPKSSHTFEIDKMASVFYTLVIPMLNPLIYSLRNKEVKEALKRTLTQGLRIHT
The essentials: as §1
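Note: active if original authors judged signal statistically different from baseline.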

Consider `Cc1ccc(OC(=O)Cc2ccccc2)cc1`, for which the “odorant receptor agonist call” value in the experiment with UniProt E9PVX1, in the experiment with UniProt E9PZ66, with UniProt E9Q4X7, with UniProt E9Q546, in the experiment with UniProt E9Q6Z7 and with UniProt L7MU75 was “inactive” each time. The “odorant receptor agonist call” value in the experiment with UniProt L7N210, with UniProt Q3KPB0, with UniProt Q3U0P3, in the experiment with UniProt Q7TQU8 and in the experiment with UniProt Q7TR79 was “inactive” throughout.

Consider `OCc1ccc2c(c1)OCO2`, for which the “odorant receptor agonist call” value in the experiment with UniProt E9PVX1, in the experiment with UniProt E9PZ66, with UniProt E9Q4X7, with UniProt E9Q546, in the experiment with UniProt E9Q6Z7 and with UniProt L7MU75 was “inactive” each time. The “odorant receptor agonist call” value with UniProt L7N210, with UniProt Q3KPB0, in the experiment with UniProt Q3U0P3, with UniProt Q7TQU8 and with UniProt Q7TR79 was “inactive” throughout.

On to `COc1ccc(C=O)cc1`, for which the “odorant receptor agonist call” value with UniProt E9PVX1, with UniProt E9PZ66, in the experiment with UniProt E9Q4X7, with UniProt E9Q546, with UniProt E9Q6Z7 and with UniProt L7MU75 was “inactive” in each case. Also, the “odorant receptor agonist call” value with UniProt Q3KPB0, with UniProt Q3U0P3, in the experiment with UniProt Q7TQU8 and with UniProt Q7TR79 was “inactive” in each case. Besides, in the experiment with UniProt L7N210, the “odorant receptor agonist call” value was “active”.

Turning to `CCCCCCC(Br)C(=O)O` (centres undefined), the “odorant receptor agonist call” value with UniProt E9PVX1, with UniProt E9PZ66, with UniProt E9Q4X7, with UniProt E9Q546, in the experiment with UniProt E9Q6Z7 and in the experiment with UniProt L7MU75 was “inactive” each time. The “odorant receptor agonist call” value with UniProt L7N210, with UniProt Q3KPB0, in the experiment with UniProt Q3U0P3, with UniProt Q7TQU8 and in the experiment with UniProt Q7TR79 was “inactive” each time.
